From ChEMBL document CHEMBL1126849, “Synthesis of A-ring fluorinated derivatives of (17 alpha,20E/Z)-[125I]iodovinylestradiols: effect on receptor binding and receptor-mediated target tissue uptake” (J Med Chem, 1993)

Experiments:
Rattus norvegicus [1] = experiment: Biodistribution in lungs of immature female rat after 3 hour administration of 3 micro Ci (111 kBq) in the absence of 60 microg estradiol; format: ADME, organism-based, Lung; details: in vivo
Summary of the method: (§1)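 Immature female Long Evans rats (21–24 days, 45–70 g), three to five per group, given 125I-labeled steroid (3 μCi, 111 kBq) by lateral tail vein without anesthesia. Vehicle: ethanol diluted in saline with 1% Tween-80, final ethanol 9%, 0.22 μm filtered. +E2 groups received 60 μg unlabeled estradiol co-injected. Killed under ether at set times; tissues KCl-washed, blotted, weighed, gamma counted; %ID/g, mean with SE.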

Rattus norvegicus [2] = experiment: Biodistribution in uterus / spleen, muscle, lungs of immature female rat after 1 hr administration of 3 micro Ci (111 kBq) in the absence of 60 microg estradiol; format: ADME, organism-based; details: in vivo
Summary of the method: (§2)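 Same in vivo procedure: immature female Long Evans rats (21–24 days), three to five per group, 3 μCi (111 kBq) tracer i.v. via tail vein in 9% ethanol/saline/1% Tween-80, ± 60 μg estradiol co-injected at 1 h. Uterus %ID/g (gamma counting) divided by blood, or by nontarget organ (muscle, spleen, lungs), %ID/g to give ratios.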

Rattus norvegicus [3] = experiment: Biodistribution in kidney of immature female rat after 3 hour administration of 3 micro Ci (111 kBq) in the absence of 60 microg estradiol; format: ADME, organism-based; details: in vivo
Summary of the method: (§3)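 Immature female Long Evans rats (21–24 days, 45–70 g), unanesthetized in retention cages, given 3 µCi (111 kBq) 125I-labeled steroid i.v. via lateral tail vein. Vehicle was ethanol diluted in saline containing 1% Tween-80, giving 9% ethanol final. The blocking group received 60 µg unlabeled estradiol co-injected. Rats were killed under ether by axillary bleeding, and tissues were KCl-washed and gamma-counted. Data are %ID/g, mean ± SE, n=3–5.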

Rattus norvegicus [4] = experiment: Biodistribution in muscle of immature female rat after 5 hour administration of 3 micro Ci (111 kBq) in the absence of 60 microg estradiol; format: ADME, organism-based, Muscle tissue; details: in vivo; summary of the method: as §1
Rattus norvegicus [5] = experiment: Biodistribution in muscle of immature female rat after 12 hour administration of 3 micro Ci (111 kBq) in the absence of 60 microg estradiol; format: ADME, organism-based, Muscle tissue; details: in vivo; summary of the method: as §1
Rattus norvegicus [6] = experiment: Biodistribution in uterus of immature female rat after 1 hr administration of 3 micro Ci (111 kBq) in the absence of 60 microg estradiol; format: ADME, organism-based; details: in vivo
Summary of the method: (§4)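 Immature female Long Evans rats (21–24 days, 45–70 g), 3–5 per group, unanesthetized in retention cages, given 3 μCi (111 kBq) 125I-labeled steroid by lateral tail vein. Vehicle: ethanol diluted with saline containing 1% Tween-80, final ethanol 9%. +E2 group co-injected 60 μg unlabeled estradiol (1 h only). Killed under ether; tissues KCl-washed, weighed, gamma-counted. Output: %ID/g (mean, SE) and uterus to blood or nontarget (muscle, spleen, lungs) ratios.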

Rattus norvegicus [7] = experiment: Biodistribution in kidney of immature female rat after 5 hour administration of 3 micro Ci (111 kBq) in the absence of 60 microg estradiol; format: ADME, organism-based; details: in vivo; summary of the method: as §3
Rattus norvegicus [8] = experiment: Biodistribution in spleen of immature female rat after 1 hr administration of 3 micro Ci (111 kBq) in the presence of (+E2); format: ADME, organism-based; details: in vivo; summary of the method: as §1
Rattus norvegicus [9] = experiment: Biodistribution in blood of immature female rat after 12 hour administration of 3 micro Ci (111 kBq) in the absence of 60 microg estradiol; format: ADME, organism-based; details: in vivo; summary of the method: as §3
Rattus norvegicus [10] = experiment: Biodistribution in muscle of immature female rat after 1 hr administration of 3 micro Ci (111 kBq) in the absence of 60 microg estradiol; format: ADME, organism-based, Muscle tissue; details: in vivo; summary of the method: as §1
Rattus norvegicus [11] = experiment: Biodistribution in thyroid of immature female rat after 1 hr administration of 3 micro Ci (111 kBq) in the absence of 60 microg estradiol; format: ADME, organism-based, Thyroid gland; details: in vivo; summary of the method: as §1
Rattus norvegicus [12] = experiment: Biodistribution in lungs of immature female rat after 5 hour administration of 3 micro Ci (111 kBq) in the absence of 60 microg estradiol; format: ADME, organism-based, Lung; details: in vivo; summary of the method: as §1
Rattus norvegicus [13] = experiment: Biodistribution in uterus / blood of immature female rat after 1 hr administration of 3 micro Ci (111 kBq) in the absence of 60 microg estradiol; format: ADME, organism-based; details: in vivo; summary of the method: as §2
Rattus norvegicus [14] = experiment: Biodistribution in uterus of immature female rat after 1 hr administration of 3 micro Ci (111 kBq) in the presence of (+E2); format: ADME, organism-based; details: in vivo; summary of the method: as §4
Rattus norvegicus [15] = experiment: Biodistribution in uterus of immature female rat after 5 hour administration of 3 micro Ci (111 kBq) in the absence of 60 microg estradiol; format: ADME, organism-based; details: in vivo; summary of the method: as §4
Rattus norvegicus [16] = experiment: Biodistribution in uterus of immature female rat after 12 hour administration of 3 micro Ci (111 kBq) in the absence of 60 microg estradiol; format: ADME, organism-based; details: in vivo; summary of the method: as §4
Rattus norvegicus [17] = experiment: Biodistribution in uterus / blood of immature female rat after 1 hr administration of 3 micro Ci (111 kBq) in the presence of (+E2); format: ADME, organism-based; details: in vivo; summary of the method: as §2
Rattus norvegicus [18] = experiment: Biodistribution in uterus / spleen, muscle, lungs of immature female rat after 1 hr administration of 3 micro Ci (111 kBq) in the presence of (+E2); format: ADME, organism-based; details: in vivo; summary of the method: as §2
Rattus norvegicus [19] = experiment: Biodistribution in blood of immature female rat after 1 hr administration of 3 micro Ci (111 kBq) in the absence of 60 microg estradiol; format: ADME, organism-based; details: in vivo; summary of the method: as §3
Rattus norvegicus [20] = experiment: Biodistribution in uterus of immature female rat after 3 hour administration of 3 micro Ci (111 kBq) in the absence of 60 microg estradiol; format: ADME, organism-based; details: in vivo; summary of the method: as §4
Rattus norvegicus [21] = experiment: Biodistribution in fat of immature female rat after 1 hr administration of 3 micro Ci (111 kBq) in the absence of 60 microg estradiol; format: ADME, organism-based, Adipose tissue; details: in vivo; summary of the method: as §3
Rattus norvegicus [22] = experiment: Biodistribution in spleen of immature female rat after 5 hour administration of 3 micro Ci (111 kBq) in the absence of 60 microg estradiol; format: ADME, organism-based; details: in vivo; summary of the method: as §1
Rattus norvegicus [23] = experiment: Biodistribution in muscle of immature female rat after 3 hour administration of 3 micro Ci (111 kBq) in the absence of 60 microg estradiol; format: ADME, organism-based, Muscle tissue; details: in vivo; summary of the method: as §1
[24] = target: Estrogen receptor (Mus musculus) (UniProt O08537+P19785); experiment: Relative binding affinity (RBA) against murine cytoplasmic estrogen receptor incubated at 0-4 degree Celsius for 18 hours; format: protein assay
Summary of the method: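 Competitive binding on murine uterine cytoplasmic extract with 20 nM [3H]estradiol and competitor steroids at 2 nM–20 μM, incubated 18 h at 0–4 °C. RBA = 100 × ratio of […] concentration giving 50% competition for specific binding. Mean of three experiments with SD.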

Rattus norvegicus [25] = experiment: Biodistribution in lungs of immature female rat after 1 hr administration of 3 micro Ci (111 kBq) in the presence of (+E2); format: ADME, organism-based, Lung; details: in vivo; summary of the method: as §3
Rattus norvegicus [26] = experiment: Biodistribution in blood of immature female rat after 3 hour administration of 3 micro Ci (111 kBq) in the absence of 60 microg estradiol; format: ADME, organism-based; details: in vivo; summary of the method: as §3
Rattus norvegicus [27] = experiment: Biodistribution in uterus / spleen, muscle, lungs of immature female rat after 5 hour administration of 3 micro Ci (111 kBq) in the absence of 60 microg estradiol; format: ADME, organism-based; details: in vivo; summary of the method: as §4
Rattus norvegicus [28] = experiment: Biodistribution in thyroid of immature female rat after 3 hour administration of 3 micro Ci (111 kBq) in the absence of 60 microg estradiol; format: ADME, organism-based, Thyroid gland; details: in vivo; summary of the method: as §1
Rattus norvegicus [29] = experiment: Biodistribution in lungs of immature female rat after 12 hour administration of 3 micro Ci (111 kBq) in the absence of 60 microg estradiol; format: ADME, organism-based, Lung; details: in vivo; summary of the method: as §1
Rattus norvegicus [30] = experiment: Biodistribution in liver of immature female rat after 1 hr administration of 3 micro Ci (111 kBq) in the presence of (+E2); format: ADME, organism-based; details: in vivo; summary of the method: as §3

Estrogen receptor (Mus musculus), sequence (O08537 whole entry, looked up): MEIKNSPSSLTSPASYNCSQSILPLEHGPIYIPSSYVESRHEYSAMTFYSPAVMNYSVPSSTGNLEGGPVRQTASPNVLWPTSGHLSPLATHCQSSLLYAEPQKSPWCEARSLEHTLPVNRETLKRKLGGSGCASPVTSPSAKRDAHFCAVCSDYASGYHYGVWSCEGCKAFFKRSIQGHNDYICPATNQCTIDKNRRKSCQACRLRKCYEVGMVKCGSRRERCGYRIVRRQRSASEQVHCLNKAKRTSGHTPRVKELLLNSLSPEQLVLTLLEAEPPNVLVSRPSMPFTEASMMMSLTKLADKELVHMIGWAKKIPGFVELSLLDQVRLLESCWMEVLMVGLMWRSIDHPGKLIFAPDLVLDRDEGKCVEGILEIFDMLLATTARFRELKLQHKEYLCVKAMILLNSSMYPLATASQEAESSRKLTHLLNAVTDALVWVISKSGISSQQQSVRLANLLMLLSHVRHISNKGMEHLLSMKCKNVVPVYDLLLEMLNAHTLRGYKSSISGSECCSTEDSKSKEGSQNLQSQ
Estrogen receptor (Mus musculus), sequence (P19785 whole entry, looked up): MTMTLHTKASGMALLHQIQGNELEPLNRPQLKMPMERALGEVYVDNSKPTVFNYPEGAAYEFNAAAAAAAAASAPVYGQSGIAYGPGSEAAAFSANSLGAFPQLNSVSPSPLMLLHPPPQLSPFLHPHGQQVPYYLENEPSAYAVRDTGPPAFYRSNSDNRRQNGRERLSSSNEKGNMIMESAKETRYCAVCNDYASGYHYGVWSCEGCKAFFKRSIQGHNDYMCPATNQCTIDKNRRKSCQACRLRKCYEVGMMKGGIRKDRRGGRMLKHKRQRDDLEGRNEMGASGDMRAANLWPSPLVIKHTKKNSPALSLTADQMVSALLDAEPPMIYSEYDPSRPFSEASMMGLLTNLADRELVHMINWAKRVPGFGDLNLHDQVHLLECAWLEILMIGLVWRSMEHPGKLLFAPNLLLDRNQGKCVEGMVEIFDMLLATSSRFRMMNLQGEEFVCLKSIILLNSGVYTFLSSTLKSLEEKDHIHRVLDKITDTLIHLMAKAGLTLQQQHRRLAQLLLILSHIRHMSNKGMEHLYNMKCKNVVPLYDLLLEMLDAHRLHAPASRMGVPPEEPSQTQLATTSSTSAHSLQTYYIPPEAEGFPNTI

| ID/g (Rattus norvegicus [1]) [%] | ID/g (Rattus norvegicus [3]) [%] | ID/g (Rattus norvegicus [4]) [%] | ID/g (Rattus norvegicus [5]) [%] | ID/g (Rattus norvegicus [6]) [%] | ID/g (Rattus norvegicus [7]) [%] | ID/g (Rattus norvegicus [8]) [%] | ID/g (Rattus norvegicus [9]) [%] | ID/g (Rattus norvegicus [10]) [%] | ID/g (Rattus norvegicus [11]) [%] | ID/g (Rattus norvegicus [12]) [%] | uterus-to-blood ratio of %ID/g (Rattus norvegicus [13]) [%] | ID/g (Rattus norvegicus [14]) [%] | ID/g (Rattus norvegicus [15]) [%] | ID/g (Rattus norvegicus [16]) [%] | uterus/blood %ID/g ratio (Rattus norvegicus [17]) [%] | ID/g (Rattus norvegicus [19]) [%] | ID/g (Rattus norvegicus [20]) [%] | ID/g (Rattus norvegicus [21]) [%] | RBA [24] | Structure (SMILES) | further results |
| --- | --- | --- | --- | --- | --- | --- | --- | --- | --- | --- | --- | --- | --- | --- | --- | --- | --- | --- | --- | --- | --- |
| 0.62 | 0.96 | 0.45 | 0.07 | 4.41 | 1.52 | 1.04 | 0.11 | 0.87 | 224 | 0.51 | 9.82 | 0.81 | 3.9 | 1.2 | 1.6 | 0.45 | 3.23 | 3.34 | 13.5 | CO[C@H]1C[C@@]2(C)[C@@H](CC[C@@]2(O)/C=C/I)[C@@H]2CCc3cc(O)c(F)cc3[C@H]21 | uterus-to-nontarget tissue uptake ratio (Rattus norvegicus [2]): 4.78%; uterus-to-nontarget tissue uptake ratio (Rattus norvegicus [18]): 0.86%; ID/g (Rattus norvegicus [22]): 0.82%; ID/g (Rattus norvegicus [23]): 0.56%; ID/g (Rattus norvegicus [25]): 1.22%; ID/g (Rattus norvegicus [26]): 0.38%; uterus to nontarget tissue ratio (Rattus norvegicus [27]): 8.56%; ID/g (Rattus norvegicus [28]): 355%; ID/g (Rattus norvegicus [29]): 0.13% |
| – | – | – | – | – | – | – | – | – | – | – | – | – | – | – | – | – | – | – | 27.7 | CO[C@H]1C[C@@]2(C)[C@@H](CC[C@@]2(O)/C=C/I)[C@@H]2CCc3c(ccc(O)c3F)[C@H]21 | – |
| 0.48 | 0.47 | 0.28 | 0.03 | 1 | 0.25 | 0.56 | 0.08 | 0.73 | 27 | 0.54 | 2.21 | 0.52 | 0.34 | 0.08 | 1.09 | 0.53 | 0.53 | 3.45 | 6.2 | C[C@]12CC[C@@H]3c4cc(F)c(O)cc4CC[C@H]3[C@@H]1CC[C@@]2(O)/C=C/I | ID/g (Rattus norvegicus [30]): 3.86%; ID/g (Rattus norvegicus [22]): 0.27%; ID/g (Rattus norvegicus [23]): 0.37%; ID/g (Rattus norvegicus [25]): 0.93%; ID/g (Rattus norvegicus [26]): 0.42%; ID/g (Rattus norvegicus [28]): 39.1%; ID/g (Rattus norvegicus [29]): 0.1% |
| – | – | – | – | – | – | – | – | – | – | – | – | – | – | – | – | – | – | – | 27.9 | CO[C@H]1C[C@@]2(C)[C@@H](CC[C@@]2(O)/C=C\I)[C@@H]2CCc3cc(O)c(F)cc3[C@H]21 | – |
